Reference: ChEMBL document CHEMBL3102776, “Synthesis and biological evaluation of farnesylthiosalicylamides as potential anti-tumor agents” (Bioorg Med Chem, 2014)
pIC50: −log10 of the molar value. ≈ marks a conversion by molar mass, not a printed value. Calls of active or inactive are those of the source. The calls are words filed in the database; no cut-off is given here.

Experiments:
[1] = Cytotoxicity against human H460 cells after 48 hrs by MTT assay; format: functional, cell-based; details: NCI-H460, 48 h
Summary of the method: (§1)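 Cells seeded at 10⁴ per well in DMEM with 10% FBS and grown overnight. Compound at a range of concentrations for 48 h, in triplicate. MTT (5 mg mL⁻¹ stock) added for the last 4 h, formazan dissolved in DMSO, absorbance read at 570 nm. Percent inhibition used to derive IC50. Values are mean ± SEM of at least three independent experiments.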

[2] = Cytotoxicity against human SGC7901 cells after 48 hrs by MTT assay; format: functional, cell-based; details: SGC-7901, 48 h; summary of the method: as §1
SMMC-7721 [3] = test: Cytotoxicity against human SMMC7721 cells after 48 hrs by MTT assay; format: functional, cell-based; details: SMMC-7721, 48 h; summary of the method: as §1
MCF7 = test: Cytotoxicity against human MCF7 cells after 48 hrs by MTT assay; format: functional, cell-based; details: MCF7, 48 h; summary of the method: as §1
EJ = test: Cytotoxicity against human EJ cells after 48 hrs by MTT assay; format: functional, cell-based; summary of the method: as §1
SK-OV-3 = test: Cytotoxicity against human SKOV3 cells after 48 hrs by MTT assay; format: functional, cell-based; details: SK-OV-3, 48 h; summary of the method: as §1
[4] = Cytotoxicity against human PANC1 cells after 48 hrs by MTT assay; format: functional, cell-based; details: PANC-1, 48 h; summary of the method: as §1
SMMC-7721 [5] = test: Induction of apoptosis in human SMMC7721 cells assessed as late apoptotic cells at 12 uM after 48 hrs by annexin V-FITC/propidium iodide staining-based flow cytometry (reference value: 1.55%); format: functional
SMMC-7721 [6] = test: Induction of apoptosis in human SMMC7721 cells assessed as viable cells at 12 uM after 48 hrs by annexin V-FITC/propidium iodide staining-based flow cytometry (reference value: 93.81%); format: functional; details: SMMC-7721, 48 h, read-out: Activity
SMMC-7721 [7] = test: Induction of apoptosis in human SMMC7721 cells assessed as early apoptotic cells at 12 uM after 48 hrs by annexin V-FITC/propidium iodide staining-based flow cytometry (reference value: 3.87%); format: functional
SMMC-7721 [8] = test: Inhibition of Ras in human SMMC7721 cells assessed as reduction in phosphorylated ERK1 level at 12 uM after 8 hrs by immunoblotting analysis; format: cell-based
Summary of the method: (§2)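 SMMC-7721 cells at 1.5 × 10⁵/mL treated with 3.0, 6.0 or 12 µmol/L compound or vehicle for 8 h. Cells lysed, 50 µg protein per lane run on 12% SDS–PAGE gels. Blots probed for total and phospho-ERK1/2 (Thr202/Tyr204), total and phospho-Akt (Ser473), and β-actin. Densitometry relative to β-actin. Means ± SEM of three experiments.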

SMMC-7721 [9] = test: Inhibition of Ras in human SMMC7721 cells assessed as reduction in phosphorylated ERK2 level at 12 uM after 8 hrs by immunoblotting analysis; format: cell-based; summary of the method: as §2
SMMC-7721 [10] = test: Inhibition of Ras in human SMMC7721 cells assessed as reduction in phosphorylated Akt level at 12 uM after 8 hrs by immunoblotting analysis; format: cell-based; summary of the method: as §2
[11] = Lipophilicity, log P of the compound in 10% PEG400 aqueous solution; format: physicochemical
SMMC-7721 [12] = test: Induction of apoptosis in human SMMC7721 cells assessed as necrotic cells at 12 uM after 48 hrs by annexin V-FITC/propidium iodide staining-based flow cytometry (reference value: 0.77%); format: functional
[13] = Aqueous solubility of the compound in 10% PEG400 aqueous solution after 24 hrs by HPLC analysis; format: physicochemical
Summary of the method: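 Roughly 20.0 mg of solid in 5 mL of 10% PEG400 in water. Sonicated 10 min, then stirred 24 h at 25 °C in a water bath. Centrifuged 10 min at 10,000 rpm and the supernatant passed through a microporous membrane. Concentration measured by HPLC against a standard curve.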

SMILES | pIC50 [1] | pIC50 [2] | pIC50 (SMMC-7721 [3]) | pIC50 (MCF7) | pIC50 (EJ) | pIC50 (SK-OV-3) | pIC50 [4] | Activity (SMMC-7721 [5]) [%] | viability at 12 µM (SMMC-7721 [6]) [%] | Activity (SMMC-7721 [7]) [%] | Activity (SMMC-7721 [8]) | Activity (SMMC-7721 [9]) | Activity (SMMC-7721 [10]) | logP [11] | Activity (SMMC-7721 [12]) [%] | solubility at 24 h [13] [µg/mL]
CC(C)=CCC/C(C)=C/CC/C(C)=C/CSc1ccccc1C(=O)NCCCCCCN | 5.12 | 5.10 | 5.10 | 5.10 | 5.00 | 5.12 | 5.06 | – | – | – | – | – | – | – | – | –
CC(C)=CCC/C(C)=C/CC/C(C)=C/CSc1ccccc1C(=O)NCCCCCCNC(=O)c1ccccc1SC/C=C(\C)CC/C=C(\C)CCC=C(C)C | < 4.30 | < 4.30 | < 4.30 | 4.39 | 4.36 | < 4.30 | < 4.30 | – | – | – | – | – | – | – | – | –
CC(C)=CCC/C(C)=C/CC/C(C)=C/CSc1ccccc1C(=O)NCCN | 4.44 | 4.47 | 4.60 | 4.54 | < 4.30 | 4.50 | < 4.30 | – | – | – | – | – | – | – | – | –
CC(C)=CCC/C(C)=C/CC/C(C)=C/CSc1ccccc1C(=O)O [SALIRASIB] | 4.31 | 4.38 | 4.16 | 4.31 | 4.32 | 4.29 | 4.27 | 5.87 | 80.4 | 13.49 | Active | Active | Active | 6.32 | 0.21 | 3650 (≈ 10.2 mM)
CC(C)=CCC/C(C)=C/CC/C(C)=C/CSc1ccccc1C(=O)NCCCN | 4.69 | 4.89 | 4.97 | 4.86 | 4.76 | 4.91 | 4.93 | – | – | – | – | – | – | – | – | –
CC(C)=CCC/C(C)=C/CC/C(C)=C/CSc1ccccc1C(=O)NCCCCCN | 5.05 | 5.13 | 5.04 | 5.11 | 5.01 | 5.15 | 5.12 | – | – | – | – | – | – | 5.98 | – | 18000 (≈ 40.6 mM)
CC(C)=CCC/C(C)=C/CC/C(C)=C/CSc1ccccc1C(=O)NCCCCN | 4.90 | 4.95 | 4.82 | 4.95 | 4.88 | 5.11 | 4.98 | – | – | – | – | – | – | – | – | –
CC(C)=CCC/C(C)=C/CC/C(C)=C/CSc1ccccc1C(=O)NCCCCCNC(=O)c1ccccc1SC/C=C(\C)CC/C=C(\C)CCC=C(C)C | 4.33 | < 4.30 | 4.44 | < 4.30 | 4.40 | 4.38 | < 4.30 | – | – | – | – | – | – | – | – | < 10
